Measured values reported in ChEMBL document CHEMBL2413022, “3-Aryl-4-acyloxyethoxyfuran-2(5H)-ones as inhibitors of tyrosyl-tRNA synthetase: synthesis, molecular docking and antibacterial evaluation” (Bioorg Med Chem, 2013).
≈ marks a conversion by molar mass, not a printed value.

Key:
Candida albicans = test: Antifungal activity against Candida albicans ATCC 10231 by MTT assay; format: functional
Method in brief: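 LB medium; inoculum about 10⁵ cfu/mL with serially diluted compound (medium-only blank), incubated at 28 °C. MTT in PBS (3 mg/mL) added, 4–5 h at room temperature. Dye extracted 8–10 h in 10% SDS with 5% isopropanol and HCl. OD read at 570 nm, control OD 1.0–2.0; MIC50 from absorbance.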

Pseudomonas aeruginosa = test: Antibacterial activity against Pseudomonas aeruginosa ATCC 27853 by MTT assay; format: functional
Method in brief: (§1)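 LB medium; inoculum about 10⁵ cfu/mL added to serially diluted compound (medium-only blank) and incubated at 37 °C. Then MTT in PBS (3 mg/mL) added, 4–5 h at room temperature. Medium removed, dye extracted 8–10 h in 10% SDS with 5% isopropanol and HCl. Read OD 570 nm, control OD kept at 1.0–2.0; MIC50 taken from absorbance.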

Staphylococcus aureus = test: Antibacterial activity against Staphylococcus aureus ATCC 25923 by MTT assay; format: functional; method in brief: as §1
[1] = Inhibition of Staphylococcus aureus tyrosyl-tRNA synthetase expressed in Escherichia coli using L-[ring-3,5-3H] tyrosine as substrate preincubated for 10 mins by liquid scintillation counting analysis
Method in brief: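 Enzyme purified to about 98% (SDS–PAGE). Aminoacylation at 37 °C, final 100 mM Tris/Cl pH 7.9, 50 mM KCl. TyrRS (0.2 nM) preincubated with a range of inhibitor concentrations for 10 min at room temperature, then pre-warmed mixture added. Aliquots quenched in ice-cold 7% TCA at set intervals, filtered, counted by liquid scintillation.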

Escherichia coli = test: Antibacterial activity against Escherichia coli ATCC 35218 by MTT assay; format: functional; method in brief: as §1

SMILES | MIC50 (Candida albicans) [µg/mL] | MIC50 (Pseudomonas aeruginosa) [µg/mL] | MIC50 (Staphylococcus aureus) [µg/mL] | IC50 [1] [µM] | MIC50 (Escherichia coli) [µg/mL]
O=C(Cc1cccc(Br)c1)OCCOC1=C(c2ccc(Cl)cc2)C(=O)OC1 | 4.2 (≈ 9.3 µM) | 4.6 (≈ 10.2 µM) | 13.6 (≈ 30.1 µM) | 3.5 | 16.6 (≈ 36.8 µM)
CCCCCC(=O)OCCOC1=C(c2ccccc2)C(=O)OC1 | 21.4 (≈ 67.2 µM) | 60.8 (≈ 191 µM) | 43 (≈ 135 µM) | 47.8 | > 100
COc1ccccc1C(=O)OCCOC1=C(c2ccccc2)C(=O)OC1 | > 100 | 73.6 (≈ 208 µM) | > 100 | 64.7 | > 100
O=C(Cc1cccc(Cl)c1)OCCOC1=C(c2ccc(Cl)cc2)C(=O)OC1 | 2.5 (≈ 6.14 µM) | 2.5 (≈ 6.14 µM) | 5.2 (≈ 12.8 µM) | 1.1 | 7.6 (≈ 18.7 µM)
O=C1OCC(OCCOC(=O)c2ccc([N+](=O)[O-])cc2)=C1c1ccccc1 | 2.7 (≈ 7.31 µM) | 11.4 (≈ 30.9 µM) | 24.5 (≈ 66.3 µM) | 5.2 | 5 (≈ 13.5 µM)
O=C1OCC(OCCOC(=O)c2ccc(O)cc2)=C1c1ccccc1 | 23 (≈ 67.6 µM) | 21.3 (≈ 62.6 µM) | 23.3 (≈ 68.5 µM) | 11.2 | 19.5 (≈ 57.3 µM)
O=C(Cc1ccc(F)cc1)OCCOC1=C(c2ccc(Cl)cc2)C(=O)OC1 | 15.6 (≈ 39.9 µM) | 13.2 (≈ 33.8 µM) | 14.9 (≈ 38.1 µM) | 5.7 | > 100
O=C1OCC(OCCOC(=O)c2cccnc2)=C1c1ccccc1 | > 100 | 44.8 (≈ 138 µM) | 22.8 (≈ 70.1 µM) | 26 | 18.6 (≈ 57.2 µM)
O=C1OCC(OCCOC(=O)c2ccccc2)=C1c1ccccc1 | > 100 | 13.4 (≈ 41.3 µM) | 17.8 (≈ 54.9 µM) | 12.8 | > 100
O=C(Cc1ccc(O)cc1)OCCOC1=C(c2ccccc2)C(=O)OC1 | > 100 | 68.1 (≈ 192 µM) | 22.5 (≈ 63.5 µM) | > 100 | 53.6 (≈ 151 µM)
O=C1OCC(OCCOC(=O)c2ccccc2[N+](=O)[O-])=C1c1ccccc1 | > 100 | 35.5 (≈ 96.1 µM) | 24.3 (≈ 65.8 µM) | 18.2 | 17.5 (≈ 47.4 µM)
O=C1OCC(OCCOC(=O)c2ccc(F)cc2)=C1c1ccccc1 | 18.1 (≈ 52.9 µM) | 13.8 (≈ 40.3 µM) | 8.2 (≈ 24 µM) | 7.5 | > 100
COc1ccc(CC(=O)OCCOC2=C(c3ccccc3)C(=O)OC2)cc1OC | 92.3 (≈ 232 µM) | > 100 | > 100 | 83.8 | > 100
Cc1ccc(C(=O)OCCOC2=C(c3ccccc3)C(=O)OC2)cc1 | 23.4 (≈ 69.2 µM) | 37.7 (≈ 111 µM) | 18.3 (≈ 54.1 µM) | 17.8 | > 100
O=C(Cc1ccc(Cl)cc1)OCCOC1=C(c2ccc(Cl)cc2)C(=O)OC1 | > 100 | 17.7 (≈ 43.5 µM) | 13.3 (≈ 32.7 µM) | 9.3 | 45.6 (≈ 112 µM)
O=C1OCC(OCCOC(=O)c2ccc(O)c(O)c2)=C1c1ccccc1 | > 100 | > 100 | 19.9 (≈ 55.8 µM) | 75.3 | > 100
O=C(Cc1ccc(Br)cc1)OCCOC1=C(c2ccccc2)C(=O)OC1 | > 100 | 22 (≈ 52.7 µM) | 15.4 (≈ 36.9 µM) | 48.1 | 78.7 (≈ 189 µM)
O=C1OCC(OCCOC(=O)c2cccc(C(F)(F)F)c2)=C1c1ccccc1 | > 100 | 2.4 (≈ 6.12 µM) | 17.5 (≈ 44.6 µM) | 4.3 | 23.3 (≈ 59.4 µM)
O=C1OCC(OCCOC(=O)c2cc(Cl)ccc2Cl)=C1c1ccccc1 | > 100 | 2.9 (≈ 7.37 µM) | 24.8 (≈ 63.1 µM) | 5.2 | 13.9 (≈ 35.3 µM)
O=C(Cc1ccc(Br)cc1)OCCOC1=C(c2ccc(Cl)cc2)C(=O)OC1 | 13.1 (≈ 29 µM) | 20.6 (≈ 45.6 µM) | 13 (≈ 28.8 µM) | 16.7 | 14.3 (≈ 31.7 µM)
CCCC(=O)OCCOC1=C(c2ccccc2)C(=O)OC1 | 88.7 (≈ 306 µM) | 98.1 (≈ 338 µM) | 41.3 (≈ 142 µM) | 84.6 | > 100

SMILES | MIC50 (Candida albicans) [µg/mL] | MIC50 (Pseudomonas aeruginosa) [µg/mL] | MIC50 (Staphylococcus aureus) [µg/mL] | IC50 [1] [µM] | MIC50 (Escherichia coli) [µg/mL]
Cc1cccc(C(=O)OCCOC2=C(c3ccccc3)C(=O)OC2)c1 | > 100 | 16.7 (≈ 49.4 µM) | 15.8 (≈ 46.7 µM) | 8.1 | > 100
O=C1OCC(OCCOC(=O)c2cc(O)cc(O)c2)=C1c1ccccc1 | > 100 | 14.4 (≈ 40.4 µM) | 2.2 (≈ 6.17 µM) | 6.7 | > 100
CCCCCCCC(=O)OCCOC1=C(c2ccccc2)C(=O)OC1 | > 100 | 56.8 (≈ 164 µM) | > 100 | 41 | 48.8 (≈ 141 µM)
O=C1OCC(OCCOC(=O)c2ccc3ccccc3c2)=C1c1ccccc1 | > 100 | 18.1 (≈ 48.3 µM) | 21.9 (≈ 58.5 µM) | 17.7 | > 100
O=C1OCC(OCCOC(=O)c2ccc(Cl)cc2)=C1c1ccccc1 | 78.4 (≈ 219 µM) | 14.5 (≈ 40.4 µM) | 17.2 (≈ 47.9 µM) | 8.8 | > 100
O=C1OCC(OCCOC(=O)c2ccc3cc(O)ccc3c2)=C1c1ccccc1 | > 100 | 15.8 (≈ 40.5 µM) | 16.1 (≈ 41.2 µM) | 16.8 | > 100
O=C1OCC(OCCOC(=O)c2cccc([N+](=O)[O-])c2)=C1c1ccccc1 | > 100 | > 100 | > 100 | > 100 | 9.4 (≈ 25.5 µM)
CCn1cc(C(=O)O)c(=O)c2cc(F)c(N3CCNCC3)cc21 [NORFLOXACIN] | – | 2.1 (≈ 6.58 µM) | – | – | –
O=C1OCC(OCCOC(=O)c2ccc(Cl)c(Cl)c2)=C1c1ccccc1 | 95.4 (≈ 243 µM) | 22.7 (≈ 57.7 µM) | 19.9 (≈ 50.6 µM) | 33.4 | 2.9 (≈ 7.37 µM)
O=C(Cc1cccc(Cl)c1)OCCOC1=C(c2ccccc2)C(=O)OC1 | > 100 | 83.1 (≈ 223 µM) | > 100 | > 100 | > 100
O=C1OCC(OCCOC(=O)c2ccc(O)cc2O)=C1c1ccccc1 | > 100 | 36.7 (≈ 103 µM) | 15.3 (≈ 42.9 µM) | 50.2 | > 100
O=C1OCC(OCCOC(=O)c2cccc(Cl)c2)=C1c1ccc(Cl)cc1 | 1.2 (≈ 3.05 µM) | 1.5 (≈ 3.81 µM) | 2 (≈ 5.09 µM) | 0.9 | 4.3 (≈ 10.9 µM)
CC(=O)N1CCN(c2ccc(OCC3COC(Cn4ccnc4)(c4ccc(Cl)cc4Cl)O3)cc2)CC1 (centres undefined) [KETOCONAZOLE] | 3.8 (≈ 7.15 µM) | – | – | – | –
O=C1OCC(OCCOC(=O)c2ccc(Cl)cc2Cl)=C1c1ccccc1 | 22.9 (≈ 58.2 µM) | 21.3 (≈ 54.2 µM) | 18.2 (≈ 46.3 µM) | 16.5 | 12.8 (≈ 32.6 µM)
O=C1OCC(OCCOC(=O)c2ccccc2O)=C1c1ccccc1 | > 100 | 47.8 (≈ 140 µM) | 24.9 (≈ 73.2 µM) | 41.4 | 15.7 (≈ 46.1 µM)
NC[C@H]1O[C@H](O[C@H]2[C@H](O)[C@@H](O[C@H]3O[C@H](CO)[C@@H](O)[C@H](N)[C@H]3O)[C@H](N)C[C@@H]2N)[C@H](O)[C@@H](O)[C@@H]1O [KANAMYCIN] | – | – | 1.5 (≈ 3.1 µM) | – | 3.5 (≈ 7.22 µM)
O=C(Cc1ccc(F)cc1)OCCOC1=C(c2ccccc2)C(=O)OC1 | > 100 | > 100 | 16.5 (≈ 46.3 µM) | 93.6 | > 100
Cc1ccccc1C(=O)OCCOC1=C(c2ccccc2)C(=O)OC1 | > 100 | 90.2 (≈ 267 µM) | > 100 | > 100 | 19.3 (≈ 57 µM)
O=C1OCC(OCCOC(=O)c2ccccc2Cl)=C1c1ccccc1 | > 100 | 52.7 (≈ 147 µM) | 72.9 (≈ 203 µM) | 56.8 | 17.9 (≈ 49.9 µM)
O=C(Cc1ccc(O)cc1)OCCOC1=C(c2ccc(Cl)cc2)C(=O)OC1 | > 100 | 15.5 (≈ 39.9 µM) | 27.4 (≈ 70.5 µM) | 7.9 | > 100
